The source made the active and inactive calls.
Columns and labels:
Homo sapiens = organism: Homo sapiens; test: Binding affinity to human morselized allograft bone by immunohistochemical analysis
Procedure, shortened: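 Human cancellous/cortical bone granules (0.5–2.0 mm), EDTA-treated, with covalently coupled VAN and washed until eluent gave no S. aureus disk-diffusion inhibition. PBS-washed ×3, blocked 1 h in 10% FBS/PBS, rabbit anti-VAN IgG (1:500) 12 h at 4°C, Alexa 488 anti-rabbit (1:1,000) 1 h RT, epifluorescence read-out. Uncoupled bone as control.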

[1] = Stability of the human bone graft-bound drug in air after 7 days by immunofluorescent staining; assay type: ADME; settings: 168 h
Procedure, shortened: (§1)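 About 10 mg modified allograft held 7 days at 37°C in 1 ml water, PBS, DMEM-F-12 with 10% FBS, or S. aureus in TSB (bacteria removed by 30 min sonication in 1% SDS), or kept dry in air; then PBS-washed, blocked in 10% FBS/PBS 1 h, rabbit anti-VAN IgG 1:500 at 4°C 12 h, Alexa Fluor 488 anti-rabbit 1:1,000 RT 1 h, viewed by epifluorescence.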

[2] = Stability of the human bone graft-bound drug in water after 7 days by immunofluorescent staining; assay type: ADME; settings: 168 h; procedure, shortened: as §1
[3] = Stability of the human bone graft-bound drug in phosphate buffer saline after 7 days by immunofluorescent staining; assay type: ADME; settings: 168 h; procedure, shortened: as §1
[4] = Stability of the human bone graft-bound drug in dulbecco modified eagle medium after 7 days by immunofluorescent staining; assay type: ADME; settings: 168 h; procedure, shortened: as §1
[5] = Stability of the human bone graft-bound drug 7 days after incubation with Staphylococcus aureus in trypticase soy broth by immunofluorescent staining; assay type: ADME; settings: 168 h; procedure, shortened: as §1
Staphylococcus aureus [6] = test: Antibacterial activity against Staphylococcus aureus Xen36 infected in drug treated human morselized bone allograft assessed as inhibition of biofilm formation after 5 hrs by confocal laser scanning microscopy; assay type: functional, organism-based
Procedure, shortened: (§2)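 Allograft morsels challenged with S. aureus (1 ml, 1 × 10^4 CFU/ml) in TSB at 37°C without agitation for 5 or 12 h, washed three times in PBS, stained with Live/Dead BacLight (20 min, RT), imaged by confocal laser scanning microscopy with Z-plane optical sectioning and reconstruction.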

Staphylococcus aureus [7] = test: Antibacterial activity against Staphylococcus aureus Xen36 infected in drug treated human morselized bone allograft assessed as inhibition of biofilm formation after 12 hrs by confocal laser scanning microscopy; assay type: functional, organism-based; procedure, shortened: as §2
Staphylococcus aureus [8] = test: Antibacterial activity against Staphylococcus aureus Xen36 infected in drug treated human morselized bone allograft assessed as inhibition of biofilm formation after 6 hrs by scanning electron microscopy; assay type: functional, organism-based
Procedure, shortened: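 Allograft morsels exposed to S. aureus in TSB for 6 h, then examined by scanning electron microscopy at low magnification, ×1,500 and ×4,000 for adherent bacteria and biofilm.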

Escherichia coli = test: Antibacterial activity against Escherichia coli DH5[alpha] infected in drug treated human morselized bone allograft assessed as reduction of bacterial count after up to 12 hrs by colony counting; assay type: functional, organism-based
Procedure, shortened: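 Sterilized allograft granules (0.5–2.0 mm, human cancellous/cortical) incubated without agitation at 37°C in TSB with 1 ml of 1 × 10^4 CFU/ml bacteria (overnight TSB culture, 250 rpm, 37°C) for 2, 5, 8 or 12 h; washed three times with PBS, three more times, sonicated 5 min in 0.3% Tween 80/PBS, serially diluted, plated on Petrifilms and colonies counted; S. aureus shown as % of control per time point.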

Staphylococcus aureus [9] = test: Antibacterial activity against Staphylococcus aureus Xen36 infected in drug treated human morselized bone allograft assessed as reduction of bacterial count after 12 hrs followed by additional 4 hrs in presence of 10 ug/ml of drug by colony counting; assay type: functional, organism-based
Procedure, shortened: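 Control or modified allograft incubated with S. aureus (1 ml, 10^4 CFU/ml) in TSB 12 h, either with 10 μg/ml solution VAN added alongside inoculum, or washed, transferred and given 4 h in TSB with 10 μg/ml VAN; after 16 h total, washed, adherent bacteria sonicated off, plated and counted, expressed as % of control per condition.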

[10] = Cytotoxicity in human FOB on drug treated bone allograft assessed as morphological changes after 48 hrs by propidium iodide staining
Procedure, shortened: (§3)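 Cortical allograft pieces (1 × 1 cm; 70% ethanol, PBS and medium rinses, 10 min UV) seeded with 1 ml of 50,000 cells/ml hFOB in DMEM-F-12 with 10% FBS; after 48 h fixed (4% paraformaldehyde), permeabilized (0.1% Triton X-100), stained with Alexa 488-phalloidin and propidium iodide 30 min RT, imaged by confocal microscopy.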

[11] = Cytotoxicity in human FOB on drug treated bone allograft assessed as changes on cytoskeletal architecture after 48 hrs by propidium iodide staining; procedure, shortened: as §3
[12] = Cytotoxicity in human FOB on drug treated bone allograft assessed as increase of protein level after 1 day; settings: 24 h
Procedure, shortened: (§4)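 hFOB cells cultured on sterilized flat cortical allograft in DMEM-F-12 with 10% FBS for 1 or 3 days, lysed with M-PER buffer 30 min with shaking; total protein by Bradford assay as index of adhesion and proliferation; at least three experiments, means ± standard errors.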

[13] = Cytotoxicity in human FOB on drug treated bone allograft assessed as increase of protein level after 3 days; settings: 72 h; procedure, shortened: as §4
[14] = Cytotoxicity in human FOB on drug treated bone allograft assessed as release of lactate dehydrogenase after 1 day; settings: 24 h
Procedure, shortened: (§5)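 hFOB cells grown on flat cortical allograft 1 or 3 days; LDH released into medium measured with Tox-7 kit, given as percentage of released over total cellular LDH, normalized to day 1 controls; at least three experiments, means ± standard errors.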

[15] = Cytotoxicity in human FOB on drug treated bone allograft assessed as release of lactate dehydrogenase after 3 days; settings: 72 h; procedure, shortened: as §5

CN[C@H](CC(C)C)C(=O)N[C@H]1C(=O)N[C@@H](CC(N)=O)C(=O)N[C@H]2C(=O)N[C@H]3C(=O)N[C@H](C(=O)N[C@H](C(=O)O)c4cc(O)cc(O)c4-c4cc3ccc4O)[C@H](O)c3ccc(c(Cl)c3)Oc3cc2cc(c3O[C@@H]2O[C@H](CO)[C@@H](O)[C@H](O)[C@H]2O[C@H]2C[C@](C)(N)[C@H](O)[C@H](C)O2)Oc2ccc(cc2Cl)[C@H]1O [VANCOMYCIN]
Non-toxic: Activity [10] | Activity [11] | Activity [13] | Activity [14] | Activity [15]
inactive: Activity (Escherichia coli)
Stable: Stability [1] | Stability [2] | Stability [3] | Stability [4] | Stability [5]
Toxic: Activity [12]
active: Activity (Homo sapiens) | Activity (Staphylococcus aureus [6]) | Activity (Staphylococcus aureus [7]) | Activity (Staphylococcus aureus [8]) | Activity (Staphylococcus aureus [9])

Reference: ChEMBL document CHEMBL1687840, “Vancomycin bonded to bone grafts prevents bacterial colonization” (Antimicrob Agents Chemother, 2011)
